Experimental data as given in ChEMBL document CHEMBL2021776, “Highly potent and selective fluorescent antagonists of the human adenosine A₃ receptor based on the 1,2,4-triazolo[4,3-a]quinoxalin-1-one scaffold” (J Med Chem, 2012).
Blank lines part the entries; values can stand above or below the molecule they belong to. Calls of active or inactive are those of the source. The rule behind the calls is not given here.

Key:
Adenosine receptor A3 = molecular target: T1, Adenosine receptor A3 (Homo sapiens, UniProt P0DMS8); assay: Antagonist activity at human adenosine A3 receptor expressed in forskolin-stimulated CHO cells assessed as inhibition of NECA-induced CRE-SPAP gene transcription by measuring intracellular cAMP level after 5 hrs; format: functional, cell-based
T1 sequence (P0DMS8 whole entry): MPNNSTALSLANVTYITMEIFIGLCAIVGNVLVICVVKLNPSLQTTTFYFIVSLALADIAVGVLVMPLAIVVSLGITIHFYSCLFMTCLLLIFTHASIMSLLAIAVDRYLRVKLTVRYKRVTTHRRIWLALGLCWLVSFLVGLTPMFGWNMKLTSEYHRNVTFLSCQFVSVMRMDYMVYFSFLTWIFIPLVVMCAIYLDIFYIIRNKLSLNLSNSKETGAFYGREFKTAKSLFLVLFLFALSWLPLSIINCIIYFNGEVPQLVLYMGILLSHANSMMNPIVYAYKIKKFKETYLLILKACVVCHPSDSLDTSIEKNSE
Method in brief: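 Clonal CHO cells co-expressing CRE-SPAP reporter and human A3 receptor, serum-starved 18 h. Three antagonist concentrations for 30 min at 37 °C, then NECA curves for 30 min, then 1 μM forskolin for 5 h. After 1 h in fresh medium and 65 °C heat step, SPAP activity read as 4-nitrophenyl phosphate hydrolysis (405 nm). Curves globally fitted to an interaction model.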

[1] = molecular target: T2, Adenosine receptor A1 (Homo sapiens) (UniProt P30542); assay: Binding affinity to human full length human adenosine A1 receptor expressed in CHO cells at 25 nM after 10 mins by confocal microscopic analysis; format: cell-based
T2 sequence (whole entry): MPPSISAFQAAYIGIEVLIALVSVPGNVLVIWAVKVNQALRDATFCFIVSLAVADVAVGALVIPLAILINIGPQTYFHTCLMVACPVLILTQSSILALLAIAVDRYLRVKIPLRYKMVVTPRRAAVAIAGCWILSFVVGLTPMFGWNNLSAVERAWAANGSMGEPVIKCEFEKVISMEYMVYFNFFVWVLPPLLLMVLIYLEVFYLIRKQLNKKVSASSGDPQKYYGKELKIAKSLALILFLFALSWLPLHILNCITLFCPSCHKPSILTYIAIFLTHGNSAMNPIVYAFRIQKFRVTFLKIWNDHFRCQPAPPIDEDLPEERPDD
Method in brief: (§1)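 Live CHO cells stably expressing human A1 receptor were washed in HBS. They were preincubated 30 min at 37 °C with or without 100 nM DPCPX, then exposed to fluorescent ligand (25 nM, or up to 100 nM) for 10 min. Single equatorial confocal images were taken using identical laser power, gain and offset.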

[2] = molecular target: T3, Adenosine receptor A3 (Homo sapiens) (UniProt P0DMS8); assay: Binding affinity to human adenosine A3 receptor expressed in CHO cells assessed as intracellular fluorescence level after 10 mins by confocal microscopic analysis; format: cell-based
T3 sequence (whole entry): T1 sequence (P0DMS8 whole entry)
Method in brief: (§2)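 Live CHO cells stably expressing human A3 receptor were washed in HBS. They were preincubated 30 min at 37 °C with or without 100 nM MRS1220, then exposed to 25 nM fluorescent ligand for 10 min. Single equatorial confocal images were taken in the continued presence of ligand, using identical laser and detector settings. Images are representative of 3−5 experiments.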

Homo sapiens = species on record: Homo sapiens; assay: Selectivity ratio of human A1 receptor to human A3 receptor
[3] = molecular target: T3, Adenosine receptor A3 (Homo sapiens); assay: Binding affinity to human adenosine A3 receptor expressed in CHO cells assessed as intracellular fluorescence level after 10 mins by confocal microscopic analysis in presence of MRS1220 treated 30 mins before compound challenge; format: cell-based; method in brief: as §2
Adenosine receptor A2b = molecular target: T4, Adenosine receptor A2b (Homo sapiens, UniProt P29275); assay: Antagonist activity at adenosine A2B receptor in HEK293 cells expressing glosensor cAMP biosensor assessed as inhibition of NECA-induced increase of intracellular cAMP level after 5 hrs; format: functional, cell-based
T4 sequence (P29275 whole entry): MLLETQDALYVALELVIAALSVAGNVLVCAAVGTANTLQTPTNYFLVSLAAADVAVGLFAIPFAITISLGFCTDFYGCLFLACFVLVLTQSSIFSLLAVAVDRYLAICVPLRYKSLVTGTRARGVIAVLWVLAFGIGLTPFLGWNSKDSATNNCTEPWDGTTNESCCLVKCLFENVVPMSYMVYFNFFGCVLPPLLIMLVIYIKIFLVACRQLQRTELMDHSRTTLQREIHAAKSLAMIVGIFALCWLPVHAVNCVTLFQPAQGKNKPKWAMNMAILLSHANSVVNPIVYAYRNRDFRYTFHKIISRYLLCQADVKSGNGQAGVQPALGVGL
Method in brief: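 HEK293 cells stably expressing Glosensor cAMP biosensor, with endogenous human A2B receptor. Cells equilibrated 2 h at 37 °C in HBSS with 3% v/v Glosensor reagent. Antagonist added at 1.5 h, NECA at 2 h. Luminescence read every 2 min for 60 min; maximal read used. pKD estimated from rightward shift of NECA curve by 1 μM antagonist via dose ratio.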

Adenosine receptor A1 = molecular target: T5, Adenosine receptor A1 (Homo sapiens, UniProt P30542); assay: Antagonist activity at human adenosine A1 receptor expressed in CHO cells assessed as inhibition of NECA-induced increase of intracellular calcium level after 5 hrs
T5 sequence (P30542 whole entry): T2 sequence (whole entry)

[4] = molecular target: T2, Adenosine receptor A1 (Homo sapiens); assay: Binding affinity to human full length human adenosine A1 receptor expressed in CHO cells after 10 mins by confocal microscopic analysis in presence of DPCPX treated 30 mins before compound challenge; format: cell-based; method in brief: as §1
[5] = molecular target: T2, Adenosine receptor A1 (Homo sapiens); assay: Binding affinity to human full length human adenosine A1 receptor expressed in CHO cells up to 100 nM after 10 mins by confocal microscopic analysis; format: cell-based; method in brief: as §1

SMILES: COc1ccc(-n2nc3c(NC(=O)CCC(=O)NCCCCCCCCN)nc4ccccc4n3c2=O)cc1
Kd (Adenosine receptor A3): 0.331 nM

SMILES: COc1ccc(-n2nc3c(NC(=O)CN)nc4ccccc4n3c2=O)cc1
Kd (Adenosine receptor A3): 1.45 nM

SMILES: COc1ccc(-n2nc3c(NC(=O)CCC(=O)NCCOCCOCCNC(=O)CCOCCOCCOCCOCCOCCOCCOCCOCCOCCOCCOCCOCCNC(=O)c4ccc(-c5c6ccc(=[N+](C)C)cc-6oc6cc(N(C)C)ccc56)c(C(=O)[O-])c4)nc4ccccc4n3c2=O)cc1
Kd (Adenosine receptor A3): 5.62 nM

SMILES: COc1ccc(-n2nc3c(NC(=O)c4ccc(N)cc4)nc4ccccc4n3c2=O)cc1
Kd (Adenosine receptor A3): 38 nM

Further lines, results first:

Kd (Adenosine receptor A3): 148 nM
SMILES: CCN1/C(=C/C=C/C=C/C2=[N+](CCCCCC(=O)NCCOCCOCCNC(=O)CCC(=O)Nc3nc4ccccc4n4c(=O)n(-c5ccc(OC)cc5)nc34)c3cc(S(=O)(=O)[O-])ccc3C2(C)C)C(C)(C)c2cc(S(=O)(=O)O)ccc21

Kd (Adenosine receptor A3): 20.9 nM
SMILES: COc1ccc(-n2nc3c(NC(=O)CCC(=O)NCCOCCOCCN)nc4ccccc4n3c2=O)cc1

Kd (Adenosine receptor A3): 16.6 nM
SMILES: COc1ccc(-n2nc3c(NC(=O)CCC(=O)NCCCCCCCCNC(=O)CCCCCNC(=O)COc4ccc(/C=C/C5=[N+]6C(=Cc7ccc(-c8cccs8)n7[B-]6(F)F)C=C5)cc4)nc4ccccc4n3c2=O)cc1

Activity [1]: Active
Activity [2]: Active
Selectivity ratio (Homo sapiens): 50
Kd (Adenosine receptor A3): 3.39 nM
Activity [3]: Active
Kd (Adenosine receptor A2b): < 1000 nM
Kd (Adenosine receptor A1): 166 nM
Activity [4]: inactive
SMILES: COc1ccc(-n2nc3c(NC(=O)CCC(=O)NCCOCCOCCNC(=O)CCCCCNC(=O)COc4ccc(C5=[N+]6C(=Cc7ccc(-c8cccs8)n7[B-]6(F)F)C=C5)cc4)nc4ccccc4n3c2=O)cc1

Activity [2]: Active
Selectivity ratio (Homo sapiens): 650
Activity [5]: inactive
Kd (Adenosine receptor A3): 0.437 nM
Activity [3]: inactive
Kd (Adenosine receptor A2b): < 1000 nM
Kd (Adenosine receptor A1): 275 nM
SMILES: COc1ccc(-n2nc3c(NC(=O)CCC(=O)NCCOCCOCCNC(=O)CCCCCNC(=O)COc4ccc(/C=C/C5=[N+]6C(=Cc7ccc(-c8cccs8)n7[B-]6(F)F)C=C5)cc4)nc4ccccc4n3c2=O)cc1
